# Reference: paper PMC4787808 (Nucleic Acids Research, 2015)
# Entries after “also recorded” stand apart in the source; their conditions may differ.
# Experiments:
# [1] = test system: intracellular L. donovani amastigotes; test: Inhibition of L. donovani amastigotes in infected THP-1 macrophages; assay type: cell-based, Leishmania donovani; details: 1 μM, positive control
# Procedure, shortened: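 THP-1 cells were differentiated with 25 ng/ml PMA for 24 h at 37°C, then infected with stationary-phase luciferase-expressing L. donovani promastigotes (5:1 parasite:macrophage) for 24 h and washed free of external parasites. Infected macrophages were trypsinised, checked by Giemsa stain and plated in triplicate (5 × 10^5 cells/ml). Compounds in medium with 1% DMSO were added for 48 h; lysates were read by Bright-Glo luminescence. Medium ± DMSO served as 0% inhibition; amphotericin B 1 μM was the positive control on each plate.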
# [2] = test system: L. tarentolae S30 translation (leishmanial ribosomes); test: Cell-free inhibition of translation, L. tarentolae LEXSY system; assay type: biochemical, Leishmania tarentolae; details: relative to PAR
# Procedure, shortened: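 Leishmania tarentolae cell-free LEXSY translation system driven by a pLEXSY-in-vitro2 vector encoding EGFP. Reactions with varied aminoglycoside concentrations ran 120 min at 26°C, and GFP fluorescence was read directly (ex 488, em 507 nm). Each curve used at least six concentrations. IC50 values came from concentration-response fits of at least three independent repeats.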
# [3] = test system: auditory outer hair cells (organ of Corti explants); test: Toxicity assay in cochlear explants; assay type: cell-based, CBA/J mice
# Procedure, shortened: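 Organ of Corti explants from postnatal day 2–3 CBA/J mice were kept in serum-free medium with supplement, BSA, glutamine and glucose, and pre-incubated about 48 h. They were then exposed to drug for 72 h, fixed in 4% PFA, permeabilised and stained with rhodamine phalloidin. Hair cells were counted apex to base under 50x oil and compared with a cytocochleogram database. Loss was reported as percent averaged over the whole explant length.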
# [4] = test system: Leishmania; details: cited from earlier work
smiles,measurement,setting,value
C[C@@H]1[C@H](O)[C@@H](C)/C=C/C=C/C=C/C=C/C=C/C=C/C=C/[C@H](O[C@@H]2O[C@H](C)[C@@H](O)[C@H](N)[C@@H]2O)C[C@@H]2O[C@](O)(C[C@@H](O)C[C@@H](O)[C@H](O)CC[C@@H](O)C[C@@H](O)CC(=O)O[C@H]1C)C[C@H](O)[C@H]2C(=O)O [Amphotericin B],decrease in intracellular amastigotes,[1],> 90%
"CN[C@@H]1[C@@H](O)[C@@H](O[C@@H]2[C@@H](O)[C@H](O[C@H]3O[C@H]([C@@H](C)O)[C@@H](O)[C@H](O)[C@H]3N)[C@@H](N)C[C@H]2N)OC[C@]1(C)O [G418, Geneticin]",times more potent in inhibiting leishmanial ribosomal translation than PAR,[2],20 times
same,toxicity to auditory outer hair cells along entire length of explant (in words),"[3]; murine explants, 72 h",high toxicity
CNC(C)C1CCC(N)C(OC2C(N)CC(N)C(OC3OCC(C)(O)C(NC)C3O)C2O)O1 (centres unmarked) [Gentamicin],anti-leishmanial activity (in words),[4],lack an anti-leishmanial activity
"NC[C@@H]1O[C@H](O[C@H]2[C@@H](O)[C@H](O[C@@H]3[C@@H](O)[C@H](N)C[C@H](N)[C@H]3O[C@H]3O[C@H](CO)[C@@H](O)[C@H](O)[C@H]3N)O[C@@H]2CO)[C@H](N)[C@@H](O)[C@@H]1O [PAR, Paromomycin]","outer hair cell pathology, basal turn of explant","[3]; 10 μM, 72 h",intact
same,"outer hair cell pathology, basal turn of explant","[3]; 22 μM, 72 h",significant loss of OHC; also recorded: partial destruction of outer hair cells
same,"outer hair cell pathology, basal turn of explant","[3]; 33 μM, 72 h",complete destruction; also recorded: complete elimination of basal-turn outer hair cells
same,IC Coch50 (outer hair cell loss in cochlear explants),"[3]; murine explants, 72 h exposure",30 µM
